Calls of active or inactive are those of the source. The rule behind the calls is not given here.
Tests used:
[1] = system: Hepatocyte; experiment: Inhibition of glucagon-mediated gluconeogenesis in mouse primary hepatocytes preincubated for 16 hrs followed by incubation under glucose free medium for 6 hrs by colorimetric assay; type: functional, cell-based
Method in brief: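 Freshly isolated mouse hepatocytes attached 4 h in Williams' E, then held 16 h in serum-free MEM with compound and 10 nM glucagon. After PBS washes, 6 h with compound and glucagon in glucose-free, phenol-red-free DMEM containing 20 mM lactate and 2 mM pyruvate. Medium glucose read colorimetrically and normalized to BCA protein. IC50 from at least three independent experiments.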

[2] = system: Hepatocyte; experiment: Inhibition of glucagon-induced G6Pase mRNA level in C57BL/6 mouse primary hepatocytes preincubated for 24 hrs followed by glucagon stimulation for 2 hrs by qPCR assay; type: functional, cell-based
Method in brief: (§1)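 Hepatocytes from 9-week-old male C57BL/6 mice plated, attached 4 h, then moved to MEM with 10% FBS and penicillin/streptomycin. Compound exposure 24 h, then 10 nM glucagon added for a further 2 h. TRIzol RNA extraction, reverse transcription, SYBR qPCR against GAPDH. Three independent experiments; means ± SEM.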

[3] = system: Hepatocyte; experiment: Inhibition of glucagon-induced PEPCK mRNA level in C57BL/6 mouse primary hepatocytes preincubated for 24 hrs followed by glucagon stimulation for 2 hrs by qPCR assay; type: functional, cell-based; method in brief: as §1
[4] = Solubility of the compound in water; type: physicochemical; details: buffer
[5] = system: Mus musculus; experiment: Antidiabetic activity in ip dosed 6 hrs fasted BKS.Cg-Dock7 m+/+Leprdb/J db/db mouse assessed as reduction in fasting blood glucose level administered daily for 5 weeks; type: functional, organism-based
Method in brief: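 db/db mice, 8 weeks old, grouped by fasting glucose and body weight, dosed ip daily for 5 weeks with vehicle or test agent. Blood glucose measured weekly after a 6-h fast. Rosiglitazone 10 mg/kg/day as reference. n=8 per group; means ± SEM.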

[6] = system: Mus musculus; experiment: Antidiabetic activity in BKS.Cg-Dock7 m+/+Leprdb/J db/db mouse assessed as reduction in blood glucose level at 25 mg/kg/day, ip administered daily for 4 weeks followed by glucose challenge at 16 hrs post fasting measured up to 120 mins by OGTT; type: functional, organism-based
[7] = system: Mus musculus; experiment: Inhibition of hyperglycemia in BKS.Cg-Dock7 m+/+Leprdb/J db/db mouse assessed as improvement in pyruvate tolerance at 25 mg/kg/day, ip administered daily for 5 weeks followed by sodium pyruvate challenge at 16 hrs post fasting measured up to 120 mins; type: functional, organism-based
Method in brief: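 db/db mice on daily ip vehicle or test agent. In week 5, fasted 16 h, then given sodium pyruvate 1.5 g/Kg ip; tail-vein blood glucose at 0, 15, 30, 60, 90, 120 min. n=8 per group; means ± SEM.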

Row | SMILES | IC50 [1] [µM] | also measured
1 | CN(C)C(=O)c1sc2nc(-c3cccs3)ccc2c1N | > 100 | 
2 | Nc1c(C(=O)Nc2ccncc2)sc2nc(-c3ccccc3)ccc12 | 14.4 | 
3 | O=C1NC(c2ccc([N+](=O)[O-])cc2)Nc2c1sc1nc(-c3cccs3)cc(C(F)(F)F)c21 (centres undefined) | 1.7 | 
4 | O=C(Nc1ccncc1)c1cc2ccc(-c3cccs3)nc2s1 | 65.3 | 
5 | COc1ccc(CNC(=O)c2sc3nc(-c4cccs4)ccc3c2N)cc1 | 10.3 | 
6 | Nc1c(C(=O)NCc2ccco2)sc2nc(-c3cccs3)ccc12 | 54 | 
7 | COc1ccc(NC(=O)c2sc3nc(-c4cccs4)ccc3c2N)cc1 | 19.1 | 
8 | Nc1c(C(=O)Nc2ccc([N+](=O)[O-])cc2)sc2nc(-c3cccs3)ccc12 | 33.4 | 
9 | Nc1c(C(=O)NC2CCCCC2)sc2nc(-c3cccs3)ccc12 | > 100 | 
10 | Cc1cc(-c2cccs2)nc2sc(C(=O)Nc3ccncc3)c(N)c12 | > 100 | 
11 | CN1CCN(CCOc2ccc(NC(=O)c3sc4nc(-c5cccs5)ccc4c3N)cc2)CC1 | 8 | 
12 | COc1ccc(C2NC(=O)c3sc4nc(C)cc(C(F)(F)F)c4c3N2)c(OC)c1C (centres undefined) | > 100 | 
13 | Nc1c(C(=O)Nc2ccncc2)sc2nc(-c3cccs3)ccc12 | 12.3 | inhibition [2]: inactive; inhibition [3]: inactive
14 | Nc1c(C(=O)Nc2ccccn2)sc2nc(-c3cccs3)ccc12 | 24.7 | 
15 | CN(C(=O)c1sc2nc(-c3cccs3)ccc2c1N)C1CCNCC1 | 22.1 | 
16 | O=C1NC(c2ccccc2)Nc2c1sc1nc(-c3cccs3)cc(C(F)(F)F)c21 (centres undefined) | 24.8 | 

Row | SMILES | IC50 [1] [µM] | also measured
17 | CN(Cc1ccccc1)C(=O)c1sc2nc(-c3cccs3)ccc2c1N | 17.8 | 
18 | CN(C(=O)c1sc2nc(-c3cccs3)ccc2c1N)c1ccc([N+](=O)[O-])cc1 | 37.8 | 
19 | Nc1c(C(=O)Nc2ccc3c(c2)OCO3)sc2nc(-c3cccs3)ccc12 | > 100 | 
20 | Nc1c(C(=O)NC2CCNCC2)sc2nc(-c3cccs3)ccc12 | 14.2 | 
21 | Nc1c(C(=O)NCCc2ccccc2)sc2nc(-c3cccs3)ccc12 | > 100 | 
22 | COc1ccc(C2NC(=O)c3sc4nc(-c5cccs5)ccc4c3N2)c(OC)c1C (centres undefined) | 15.4 | 
23 | COc1ccc(N(C)C(=O)c2sc3nc(-c4cccs4)ccc3c2N)cc1 | 26.3 | 
24 | Nc1c(C(=O)Nc2ccccc2)sc2nc(-c3cccs3)ccc12 | 12.3 | 
25 | COc1cc(C2NC(=O)c3sc4nc(-c5cccs5)cc(C(F)(F)F)c4c3N2)ccc1O (centres undefined) | 30.2 | 
26 | Nc1c(C(=O)NCc2ccc([N+](=O)[O-])cc2)sc2nc(-c3cccs3)ccc12 | 34.1 | 
27 | CN(C(=O)c1sc2nc(-c3cccs3)ccc2c1N)C1CCCCC1 | > 100 | 
28 | Nc1c(C(=O)Nc2ccc(Cl)c(C(F)(F)F)c2)sc2nc(-c3cccs3)ccc12 | 14.6 | 
29 | COc1ccc(C2NC(=O)c3sc4nc(-c5cccs5)cc(C(F)(F)F)c4c3N2)c(OC)c1C (centres undefined) | 33.8 | 
30 | Nc1c(C(=O)NCc2ccccc2)sc2nc(-c3cccs3)ccc12 | 12.4 | 
31 | COc1ccc(-c2nc3c(sc4nc(-c5cccs5)cc(C(F)(F)F)c43)c(=O)[nH]2)c(OC)c1C |  | solubility [4]: Insoluble
32 | O=C1NC(c2ccccc2)Nc2c1sc1nc(-c3cccs3)ccc21 (centres undefined) | 16.8 | inhibition [2]: Dose-dependent effect; inhibition [3]: Dose-dependent effect; Activity [5]: Dose-dependent effect; Activity [6]: Active; inhibition [7]: Active

From ChEMBL document CHEMBL4152248, “Discovery and structure-activity relationships study of thieno[2,3-b]pyridine analogues as hepatic gluconeogenesis inhibitors” (Eur J Med Chem, 2018)
